Measurements: ChEMBL document CHEMBL2321783, “Structure-activity relationships of peptides incorporating a bioactive reverse-turn heterocycle at the melanocortin receptors: identification of a 5800-fold mouse melanocortin-3 receptor (mMC3R) selective antagonist/partial agonist versus the mouse melanocortin-4 receptor (mMC4R)” (J Med Chem, 2013)

Columns and labels:
Format in all cases: functional, cell-based
[1] = biological target: Melanocortin receptor 3 (Mus musculus, UniProt P33033); experiment: Agonist activity at mouse MC3 receptor expressed in HEK293 cells after 6 hrs by cAMP-based beta-galactosidase reporter gene assay
How it was run: (§1)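 HEK-293 cells stably expressing the mouse receptor, kept in DMEM with 10% fetal calf serum, transfected with CRE/β-galactosidase reporter. Efficacy is relative to NDP-MSH on the same plate. EC50 is the mean of duplicate wells from three or more independent experiments, fitted by nonlinear least squares.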

[2] = biological target: Melanocyte-stimulating hormone receptor (Mus musculus, UniProt Q01727); experiment: Agonist activity at mouse MC1 receptor expressed in HEK293 cells after 6 hrs by cAMP-based beta-galactosidase reporter gene assay; how it was run: as §1
[3] = biological target: Melanocortin receptor 5 (Mus musculus, UniProt P41149); experiment: Agonist activity at mouse MC5 receptor expressed in HEK293 cells after 6 hrs by cAMP-based beta-galactosidase reporter gene assay; how it was run: as §1
[4] = biological target: Melanocortin receptor 4 (Mus musculus, UniProt P56450); experiment: Agonist activity at mouse MC4 receptor expressed in HEK293 cells after 6 hrs by cAMP-based beta-galactosidase reporter gene assay; how it was run: as §1
Chain of Melanocortin receptor 4 (P56450 whole entry): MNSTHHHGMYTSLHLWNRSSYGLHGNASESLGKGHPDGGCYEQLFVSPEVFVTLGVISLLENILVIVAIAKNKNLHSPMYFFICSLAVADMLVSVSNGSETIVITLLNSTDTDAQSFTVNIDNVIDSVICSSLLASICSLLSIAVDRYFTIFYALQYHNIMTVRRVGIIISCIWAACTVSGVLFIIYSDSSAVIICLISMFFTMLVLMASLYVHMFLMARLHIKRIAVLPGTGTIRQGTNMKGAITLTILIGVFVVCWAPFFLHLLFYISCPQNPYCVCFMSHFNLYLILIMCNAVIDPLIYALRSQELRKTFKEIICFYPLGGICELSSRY

Chain of Melanocortin receptor 3 (P33033 whole entry): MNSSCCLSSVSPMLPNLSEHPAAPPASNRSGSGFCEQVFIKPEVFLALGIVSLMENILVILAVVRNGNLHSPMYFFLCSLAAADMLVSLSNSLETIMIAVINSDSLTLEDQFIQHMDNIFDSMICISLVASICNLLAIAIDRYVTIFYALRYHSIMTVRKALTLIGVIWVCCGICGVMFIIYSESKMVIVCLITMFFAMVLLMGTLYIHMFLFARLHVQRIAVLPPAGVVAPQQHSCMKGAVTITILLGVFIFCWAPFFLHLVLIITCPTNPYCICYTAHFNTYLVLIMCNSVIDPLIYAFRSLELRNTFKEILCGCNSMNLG
Chain of Melanocortin receptor 5 (P41149 whole entry): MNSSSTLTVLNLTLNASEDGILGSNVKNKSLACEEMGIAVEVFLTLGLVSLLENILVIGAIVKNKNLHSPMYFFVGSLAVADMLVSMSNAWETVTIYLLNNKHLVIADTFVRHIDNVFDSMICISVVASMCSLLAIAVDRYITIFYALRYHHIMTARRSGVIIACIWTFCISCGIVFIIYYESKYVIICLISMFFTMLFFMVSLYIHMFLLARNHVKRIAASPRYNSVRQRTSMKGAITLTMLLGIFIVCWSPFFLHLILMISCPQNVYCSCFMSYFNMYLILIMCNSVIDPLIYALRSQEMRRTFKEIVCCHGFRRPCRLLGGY
Chain of Melanocyte-stimulating hormone receptor (Q01727 whole entry): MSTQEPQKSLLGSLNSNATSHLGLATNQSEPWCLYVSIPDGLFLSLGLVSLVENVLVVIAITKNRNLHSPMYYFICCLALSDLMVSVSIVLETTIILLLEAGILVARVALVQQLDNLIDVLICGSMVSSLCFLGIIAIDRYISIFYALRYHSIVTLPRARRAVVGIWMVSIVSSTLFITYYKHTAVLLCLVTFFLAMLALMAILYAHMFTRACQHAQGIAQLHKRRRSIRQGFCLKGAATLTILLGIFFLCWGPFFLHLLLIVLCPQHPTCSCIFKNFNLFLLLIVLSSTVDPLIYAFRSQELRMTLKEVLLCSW

Row | SMILES | EC50 [1] [nM] | further results
1 | C[C@@H]1NC(=O)[C@H](CC(N)=O)NC(=O)[C@H](Cc2ccc(-c3ccccc3)cc2)N2C[C@H](CCCN=C(N)N)NC(=O)[C@@H](CSCC2=O)NC(=O)[C@@H](Cc2ccccc2)NC(=O)[C@H](Cc2cnc[nH]2)NC(=O)[C@@H](NC(=O)[C@@H](N)Cc2ccc(O)cc2)CSSC[C@@H](C(=O)N[C@@H](Cc2ccc(O)cc2)C(N)=O)NC(=O)[C@H](Cc2ccccc2)NC1=O | 230 | –
2 | C[C@@H]1NC(=O)[C@H](Cc2cnc[nH]2)NC(=O)[C@@H](NC(=O)[C@@H](N)Cc2ccc(O)cc2)CSSC[C@@H](C(=O)N[C@@H](Cc2ccc(O)cc2)C(N)=O)NC(=O)[C@H](Cc2ccccc2)NC(=O)[C@H](C)NC(=O)[C@H](CC(N)=O)NC(=O)[C@H](Cc2c[nH]c3ccccc23)N2C[C@H](CCCN=C(N)N)NC(=O)[C@@H](CSCC2=O)NC1=O | 7720 | EC50 [2]: 12500 nM; EC50 [3]: 7700 nM; EC50 [4]: 20100 nM
3 | C[C@@H]1NC(=O)[C@H](CC(N)=O)NC(=O)[C@H](Cc2c[nH]c3ccccc23)N2C[C@H](CCCNC(=N)N)NC(=O)[C@@H](CSCC2=O)NC(=O)[C@@H](Cc2ccccc2)NC(=O)[C@@H]2CCCN2C(=O)[C@@H](NC(=O)[C@@H](N)Cc2ccc(O)cc2)CSSC[C@@H](C(=O)N[C@@H](Cc2ccc(O)cc2)C(N)=O)NC(=O)[C@H](Cc2ccccc2)NC1=O | 1900 | –
4 | C[C@@H]1NC(=O)[C@H](CC(N)=O)NC(=O)[C@H](Cc2c[nH]c3ccccc23)NC(=O)[C@H](CCCN=C(N)N)NC(=O)[C@@H](Cc2ccccc2)NC(=O)[C@H](Cc2cnc[nH]2)NC(=O)[C@@H](NC(=O)[C@@H](N)Cc2ccc(O)cc2)CSSC[C@@H](C(=O)N[C@@H](Cc2ccc(O)cc2)C(N)=O)NC(=O)[C@H](Cc2ccccc2)NC1=O | 1.7 | EC50 [2]: 0.3 nM; EC50 [3]: 1.45 nM; EC50 [4]: 0.17 nM
5 | C[C@@H]1NC(=O)[C@H](CC(N)=O)NC(=O)[C@H](C)N2C[C@H](CCCNC(=N)N)NC(=O)[C@@H](CSCC2=O)NC(=O)[C@@H](Cc2ccccc2)NC(=O)[C@H](Cc2cnc[nH]2)NC(=O)[C@@H](NC(=O)[C@@H](N)Cc2ccc(O)cc2)CSSC[C@@H](C(=O)N[C@@H](Cc2ccc(O)cc2)C(N)=O)NC(=O)[C@H](Cc2ccccc2)NC1=O | 2230 | –
6 | C[C@@H]1NC(=O)[C@H](CC(N)=O)NC(=O)[C@H](Cc2c[nH]c3ccccc23)N2C[C@H](CCCNC(=N)N)NC(=O)[C@@H](CSCC2=O)NC(=O)[C@@H](Cc2ccccc2)NC(=O)[C@H](Cc2ccccc2)NC(=O)[C@@H](NC(=O)[C@@H](N)Cc2ccc(O)cc2)CSSC[C@@H](C(=O)N[C@@H](Cc2ccc(O)cc2)C(N)=O)NC(=O)[C@H](Cc2ccccc2)NC1=O | 4500 | –
7 | C[C@@H]1NC(=O)[C@H](CC(N)=O)NC(=O)[C@H](Cc2c[nH]c3ccccc23)N2C[C@H](CCCN=C(N)N)NC(=O)[C@@H](CSCC2=O)NC(=O)[C@@H](Cc2ccccc2)NC(=O)[C@H](Cc2cnc[nH]2)NC(=O)[C@@H](NC(=O)[C@@H](N)Cc2ccc(O)cc2)CSSC[C@@H](C(=O)N[C@@H](Cc2ccc(O)cc2)C(N)=O)NC(=O)[C@H](Cc2ccccc2)NC1=O | 324 | –
8 | C[C@@H]1NC(=O)[C@H](CC(N)=O)NC(=O)[C@H](Cc2c[nH]c3ccccc23)N2C[C@H](CCCNC(=N)N)NC(=O)[C@@H](CSCC2=O)NC(=O)[C@@H](Cc2ccc(I)cc2)NC(=O)[C@H](Cc2cnc[nH]2)NC(=O)[C@@H](NC(=O)[C@@H](N)Cc2ccc(O)cc2)CSSC[C@@H](C(=O)N[C@@H](Cc2ccc(O)cc2)C(N)=O)NC(=O)[C@H](Cc2ccccc2)NC1=O | 49 | –
9 | C[C@@H]1NC(=O)[C@H](CC(N)=O)NC(=O)[C@H](Cc2c[nH]c3ccccc23)N2C[C@H](CCCCN)NC(=O)[C@@H](CSCC2=O)NC(=O)[C@@H](Cc2ccccc2)NC(=O)[C@H](Cc2cnc[nH]2)NC(=O)[C@@H](NC(=O)[C@@H](N)Cc2ccc(O)cc2)CSSC[C@@H](C(=O)N[C@@H](Cc2ccc(O)cc2)C(N)=O)NC(=O)[C@H](Cc2ccccc2)NC1=O | 2540 | –
10 | C[C@@H]1NC(=O)[C@H](CC(N)=O)NC(=O)[C@H](Cc2c[nH]c3ccccc23)N2C[C@H](CCCNC(=N)N)NC(=O)[C@@H](CSCC2=O)NC(=O)[C@@H](Cc2cccc3ccccc23)NC(=O)[C@H](Cc2cnc[nH]2)NC(=O)[C@@H](NC(=O)[C@@H](N)Cc2ccc(O)cc2)CSSC[C@@H](C(=O)N[C@@H](Cc2ccc(O)cc2)C(N)=O)NC(=O)[C@H](Cc2ccccc2)NC1=O | 190 | –
11 | C[C@@H]1NC(=O)[C@H](CC(N)=O)NC(=O)[C@@H](Cc2ccc3ccccc3c2)N2C[C@H](CCCNC(=N)N)NC(=O)[C@@H](CSCC2=O)NC(=O)[C@@H](Cc2ccccc2)NC(=O)[C@H](Cc2cnc[nH]2)NC(=O)[C@@H](NC(=O)[C@@H](N)Cc2ccc(O)cc2)CSSC[C@@H](C(=O)N[C@@H](Cc2ccc(O)cc2)C(N)=O)NC(=O)[C@H](Cc2ccccc2)NC1=O | 180 | –
12 | C[C@@H]1NC(=O)[C@H](CC(N)=O)NC(=O)[C@H](Cc2c[nH]c3ccccc23)N2C[C@H](CCCCNC(=N)N)NC(=O)[C@@H](CSCC2=O)NC(=O)[C@@H](Cc2ccccc2)NC(=O)[C@H](Cc2cnc[nH]2)NC(=O)[C@@H](NC(=O)[C@@H](N)Cc2ccc(O)cc2)CSSC[C@@H](C(=O)N[C@@H](Cc2ccc(O)cc2)C(N)=O)NC(=O)[C@H](Cc2ccccc2)NC1=O | 1830 | –
13 | C[C@@H]1NC(=O)[C@@H](NC(=O)[C@@H](N)Cc2ccc(O)cc2)CSSC[C@@H](C(=O)N[C@@H](Cc2ccc(O)cc2)C(N)=O)NC(=O)[C@H](Cc2ccccc2)NC(=O)[C@H](C)NC(=O)[C@H](CC(N)=O)NC(=O)[C@H](Cc2c[nH]c3ccccc23)N2C[C@H](CCCNC(=N)N)NC(=O)[C@@H](CSCC2=O)NC(=O)[C@@H](Cc2ccccc2)NC1=O | 4020 | –
14 | C[C@@H]1NC(=O)[C@H](CC(N)=O)NC(=O)[C@H](Cc2ccc3ccccc3c2)N2C[C@H](CCCNC(=N)N)NC(=O)[C@@H](CSCC2=O)NC(=O)[C@@H](Cc2ccccc2)NC(=O)[C@H](Cc2cnc[nH]2)NC(=O)[C@@H](NC(=O)[C@@H](N)Cc2ccc(O)cc2)CSSC[C@@H](C(=O)N[C@@H](Cc2ccc(O)cc2)C(N)=O)NC(=O)[C@H](Cc2ccccc2)NC1=O | 200 | –
15 | C[C@@H]1NC(=O)[C@H](CC(N)=O)NC(=O)[C@H](Cc2c[nH]c3ccccc23)N2C[C@H](CCCN=C(N)N)NC(=O)[C@@H](CSCC2=O)NC(=O)[C@@H]2CCCN2C(=O)[C@H](Cc2cnc[nH]2)NC(=O)[C@@H](NC(=O)[C@@H](N)Cc2ccc(O)cc2)CSSC[C@@H](C(=O)N[C@@H](Cc2ccc(O)cc2)C(N)=O)NC(=O)[C@H](Cc2ccccc2)NC1=O | 10300 | –
16 | C[C@@H]1NC(=O)[C@H](CC(N)=O)NC(=O)[C@H](Cc2c[nH]c3ccccc23)N2C[C@H](C)NC(=O)[C@@H](CSCC2=O)NC(=O)[C@@H](Cc2ccccc2)NC(=O)[C@H](Cc2cnc[nH]2)NC(=O)[C@@H](NC(=O)[C@@H](N)Cc2ccc(O)cc2)CSSC[C@@H](C(=O)N[C@@H](Cc2ccc(O)cc2)C(N)=O)NC(=O)[C@H](Cc2ccccc2)NC1=O | 8070 | –
